Assays:
FM3A [1] = assay: Mammalian cell cytotoxicity assessed against mouse mammary tumor FM3A cells; format: functional, cell-based
In short: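 Mouse mammary tumor FM3A cells in culture used as a mammalian cytotoxicity control; EC50 determined by a previously reported protocol. Selectivity is the mean EC50 for FM3A cells divided by the mean EC50 for P. falciparum.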

Plasmodium falciparum = assay: (§1) In vitro antimalarial activity against Plasmodium falciparum; format: functional, organism-based
FM3A [2] = assay: as §1; format: functional
Mus musculus [3] = assay: In vivo 50% effective dose tested against Plasmodium berghei NK65 infected mice (Mus musculus), after intraperitoneal administration; format: functional; conditions: ip
In short: (§2)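 Mice infected with P. berghei, in groups of five, were given the compounds intraperitoneally in olive oil at various concentrations. Dosing was once daily on days 0–3. Parasitemia was determined on day 4, and ED values were derived by a previously reported protocol.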

Mus musculus [4] = assay: In vivo 50% effective dose tested against Plasmodium berghei NK65 infected mice (Mus musculus), after oral administration.; format: functional
In short: (§3)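 Mice infected with P. berghei, in groups of five, were given the compounds orally in olive oil at various concentrations. Dosing was once daily on days 0–3. Parasitemia was determined on day 4, and ED values were derived by a previously reported protocol.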

Mus musculus [5] = assay: In vivo 90% effective dose tested against Plasmodium berghei NK65 infected mice (Mus musculus), after intraperitoneal administration; format: functional; conditions: ip; in short: as §2
Mus musculus [6] = assay: In vivo 90% effective dose tested against Plasmodium berghei NK65 infected mice (Mus musculus), after oral administration.; format: functional; in short: as §3
Mus musculus [7] = assay: In vivo […] effective dose tested against Plasmodium berghei NK 65 infected mice (Mus musculus), after intraperitoneal administration; format: functional; conditions: ip; in short: as §2

| SMILES | EC50 (FM3A [1]) [nM] | EC50 (Plasmodium falciparum) [nM] | Selectivity ratio (FM3A [2]) | ED50 (Mus musculus [3]) [mg/kg] | ED50 (Mus musculus [4]) [mg/kg] | ED90 (Mus musculus [5]) [mg/kg] | ED90 (Mus musculus [6]) [mg/kg] | ED50 (Mus musculus [7]) [mg/kg] |
| --- | --- | --- | --- | --- | --- | --- | --- | --- |
| CCOC(C)OOC1(OOC)CCCCCCCCCCC1 (stereo unspecified) | 12000 | 290 | 41 | – | – | – | – | – |
| COOC1(OOC(C)(C)OC)CCCCCCCCCCC1 | 7300 | 240 | 30 | – | – | – | – | – |
| C=C(C)COOC1(OOC)CCCCCCCCCCC1 | 17000 | 1300 | 13 | – | – | – | – | – |
| COOC1(OOCCCCCCI)CCCCCCCCCCC1 | 86000 | 740 | 116 | – | – | – | – | – |
| C=C(C)COOC1(OOCC(=C)C)CCCCCCCCCCC1 | 38000 | 1500 | 25 | – | – | – | – | – |
| COOC1(OOC)CCCCCCCCCCC1 | 1500 | 86 | 17 | 13 | 30 | 20 | 60 | – |
| CCCOOC1(OOCCC)CCCCCCCCCCC1 | 12000 | 1800 | 7 | – | – | – | – | – |
| CCCCC(CCCC)(OC)OOCC | > 48000 | 8600 | >6 | – | – | – | – | – |
| CCCCOOC1(OOCCCC)CCCCCCCCCCC1 | 8500 | 2100 | 4 | – | – | – | – | – |
| COOC1(OOCCCCCCO)CCCCCCCCCCC1 | 1600 | 72 | 22 | 30 | – | 60 | – | – |
| COOC1(OOCCCCCCOC2CCOCC2)CCCCCCCCCCC1 | 7600 | 900 | 8 | – | – | – | – | – |
| C=CCOOC1(OOCC=C)CCCCCCCCCCC1 | 14000 | 1600 | 9 | – | – | – | – | – |
| CCCOOC1(OC)CCCCCCCCCCC1 | > 37000 | 620 | >60 | – | – | – | – | – |
| COOC1(OOCCC(=O)O)CCCCCCCCCCC1 | 450 | 5000 | – | – | – | – | – | – |
| COOC1(OOCCC(=O)OC)CCCCCCCCCCC1 | 1400 | 230 | 6 | – | – | – | – | – |
| C=C(C)COOC(CCCC)(CCCC)OOC | 15000 | 1600 | 9 | – | – | – | – | – |
| COOC1(OOCCCc2ccccc2)CCCCCCCCCCC1 | 34000 | 1000 | 34 | – | – | – | – | – |
| C=CCCOOC1(OOC)CCCCCCCCCCC1 | 6000 | 380 | 16 | – | – | – | – | – |
| COOC1(OOCCCCCC(=O)O)CCCCCCCCCCC1 | 14000 | 270 | 52 | – | – | – | – | – |
| CCCCOOC1(OOC)CCCCCCCCCCC1 | 20000 | 220 | 91 | 35 | – | 80 | – | – |
| CCOOC1(OOCC)CCCCCCCCCCC1 | 10000 | 200 | 50 | 41 | – | – | – | 64 |
| CCOOC1(OC)CCCCCCCCCCC1 | 26000 | 230 | 113 | > 100 | – | – | – | – |
| COOC1(OC)CCCCCCCCCCC1 | 19000 | 80 | 238 | 30 | – | 68 | – | – |
| C[C@@H]1CC[C@H]2[C@@H](C)C(=O)O[C@@H]3O[C@@]4(C)CC[C@@H]1[C@]32OO4 [ARTEMISININ] | – | – | 1000 | 5.4 | 13 | 32 | 89 | – |

— ChEMBL document CHEMBL1135896, “Synthesis and notable antimalarial activity of acyclic peroxides, L-(alkyldioxy)-L-(methyldioxy)cyclododecanes” (J Med Chem, 2002)
